The values below come from paper PMC6557127 (Journal of molecular and cellular cardiology, 2019).

The target of data set [1] is T1, human pGC-A receptor (Homo sapiens, UniProt P16066).
T1 sequence (P16066 33-1061): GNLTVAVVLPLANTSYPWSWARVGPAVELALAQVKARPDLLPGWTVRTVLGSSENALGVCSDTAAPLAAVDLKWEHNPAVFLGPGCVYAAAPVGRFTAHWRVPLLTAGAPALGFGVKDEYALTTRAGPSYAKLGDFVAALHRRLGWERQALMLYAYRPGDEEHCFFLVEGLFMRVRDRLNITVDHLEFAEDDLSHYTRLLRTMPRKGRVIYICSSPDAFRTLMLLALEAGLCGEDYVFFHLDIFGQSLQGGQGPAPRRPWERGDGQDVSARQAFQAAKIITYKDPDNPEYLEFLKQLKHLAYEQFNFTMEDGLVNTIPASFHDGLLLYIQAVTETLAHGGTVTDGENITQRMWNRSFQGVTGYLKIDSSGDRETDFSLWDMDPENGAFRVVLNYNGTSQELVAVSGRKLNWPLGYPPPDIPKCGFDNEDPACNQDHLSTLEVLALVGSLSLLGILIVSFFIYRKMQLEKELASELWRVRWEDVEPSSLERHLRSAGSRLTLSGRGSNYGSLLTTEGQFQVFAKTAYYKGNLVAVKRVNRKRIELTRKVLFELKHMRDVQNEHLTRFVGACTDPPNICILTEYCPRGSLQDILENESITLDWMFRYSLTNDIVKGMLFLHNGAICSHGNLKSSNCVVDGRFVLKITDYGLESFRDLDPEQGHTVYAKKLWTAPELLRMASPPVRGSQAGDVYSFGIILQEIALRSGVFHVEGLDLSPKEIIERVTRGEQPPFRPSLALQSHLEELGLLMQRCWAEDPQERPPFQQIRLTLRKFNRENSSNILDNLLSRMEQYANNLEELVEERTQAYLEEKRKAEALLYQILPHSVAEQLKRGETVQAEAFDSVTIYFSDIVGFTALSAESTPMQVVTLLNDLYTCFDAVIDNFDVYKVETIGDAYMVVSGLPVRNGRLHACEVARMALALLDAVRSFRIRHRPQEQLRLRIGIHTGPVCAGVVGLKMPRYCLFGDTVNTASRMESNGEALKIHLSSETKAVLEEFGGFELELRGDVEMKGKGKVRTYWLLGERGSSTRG
Description: cGMP generation in HEK293 cells overexpressing human pGC-A. Format: cell-based. The note with it: mean±SEM. The procedure, abridged:
(§1)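 HEK293 cells stably expressing human pGC-A or pGC-B, or parental cells, were kept in DMEM with 10% FBS and 250 ug/ml G418. Cells were grown overnight to 80–90% confluency. They were treated for 10 min with serial concentrations (10−10 to 10−6 M) in HBSS containing 0.1% BSA, 2 mM HEPES and 0.5 mM IBMX; buffer alone served as vehicle. After a PBS wash and lysis in 0.1 M HCl, intracellular cGMP was measured by ELISA.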

Data set [2] concerns the target natriuretic peptide clearance receptor (NPRC), tagged with green fluorescence protein (UniProt P17342). Description: AlphaScreen or HTRF. In general terms: In Alpha technology, singlet oxygen from a donor bead excites a nearby acceptor bead.
Data set [3] deals with T2, human pGC-B receptor (Homo sapiens, UniProt P20594).
T2 sequence (P20594 23-1047): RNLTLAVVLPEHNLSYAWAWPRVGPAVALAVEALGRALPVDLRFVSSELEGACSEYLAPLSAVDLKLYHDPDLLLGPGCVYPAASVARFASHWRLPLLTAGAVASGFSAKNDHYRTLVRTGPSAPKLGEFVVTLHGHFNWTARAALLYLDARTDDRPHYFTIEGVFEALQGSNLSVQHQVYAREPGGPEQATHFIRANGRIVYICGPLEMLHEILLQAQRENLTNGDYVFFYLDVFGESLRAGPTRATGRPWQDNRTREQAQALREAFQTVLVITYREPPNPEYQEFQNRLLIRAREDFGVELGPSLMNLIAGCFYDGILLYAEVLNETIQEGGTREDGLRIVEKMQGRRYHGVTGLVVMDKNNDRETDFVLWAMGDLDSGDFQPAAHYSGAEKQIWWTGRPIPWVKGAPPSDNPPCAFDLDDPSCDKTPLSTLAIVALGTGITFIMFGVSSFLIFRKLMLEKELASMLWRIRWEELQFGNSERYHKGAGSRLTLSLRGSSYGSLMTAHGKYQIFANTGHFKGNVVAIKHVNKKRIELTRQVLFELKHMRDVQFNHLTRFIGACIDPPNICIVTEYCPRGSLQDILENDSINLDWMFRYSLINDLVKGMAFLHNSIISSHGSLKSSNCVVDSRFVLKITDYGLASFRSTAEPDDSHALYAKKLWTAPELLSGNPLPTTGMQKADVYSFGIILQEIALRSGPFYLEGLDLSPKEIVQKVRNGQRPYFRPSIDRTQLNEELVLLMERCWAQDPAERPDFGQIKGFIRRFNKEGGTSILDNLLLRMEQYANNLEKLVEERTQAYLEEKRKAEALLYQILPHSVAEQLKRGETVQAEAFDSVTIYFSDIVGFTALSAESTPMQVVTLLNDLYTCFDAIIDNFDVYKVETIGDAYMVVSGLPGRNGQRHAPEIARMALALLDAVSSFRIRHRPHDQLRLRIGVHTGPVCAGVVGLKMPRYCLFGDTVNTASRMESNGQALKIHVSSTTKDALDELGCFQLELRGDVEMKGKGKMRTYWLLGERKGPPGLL
Put plainly: cGMP generation in HEK293 cells overexpressing human pGC-B. The conditions noted are these: 10^−8.5 to 10^−6 M, 10 min, 0.5 mM IBMX, intracellular cGMP ELISA, triplicate. Format: cell-based. The gist of the method:
as §1
A general note: In an ELISA, binding on a coated surface is turned into a signal by an enzyme label.

Data set [4] in a line: Plasma CNP-like levels. It is filed as in vivo, Fischer rats. The note with it: low, medium and high dose (4.55, 45.5, 455 pmol/kg/min) IV infusion 75 min, normal rats, RIA, n=4/group. The procedure, abridged: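 They then received a 75 min continuous IV infusion (15 min lead-in) of native peptide, analogue or 0.9% saline vehicle with inulin. Infusion rate was weight-adjusted. Blood was taken after the 60 min clearance period. A non-equilibrium RIA used a CNP-sequence antibody (standard curve 0.5–128 pg; <1% cross-reactivity with ANP, BNP).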

For data set [5], the system named is parental HEK293 cells. Put plainly: cGMP generation in parental. It is filed as cell-based, human. The conditions noted are these: levels similar to vehicle treatment (Supplemental Figure 2). The gist of the method:
as §1

A short description of data set [6]: Blood pressure and renal function with acute IV infusion. Format: in vivo, Fischer rats. The note with it: mean ± SEM, n=4/group; for UV (urine flow): 60 min clearance; for UNaV (urinary sodium excretion rate): flame photometry; for GFR (glomerular filtration rate): inulin clearance; for ΔMAP (change in mean arterial pressure): normal rats. The gist of the method: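 Male Fischer rats (about 2 months, 200–250 g) under isoflurane (2–3% in oxygen) had jugular vein, carotid artery and bladder catheters. After 30 min equilibration with IV inulin and saline, test compound or 0.9% saline vehicle was infused IV with inulin for 75 min, including a 15 min lead-in. BP was recorded and urine collected over a 60 min clearance period. Urinary sodium was measured by flame photometry and inulin by anthrone; GFR was taken from inulin clearance. n=4/group.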

Where [7] appears, read: High = 455 pmol/kg/min IV infusion.
Setting [8] is: Low = 4.55 pmol/kg/min IV infusion.
The mark [9] stands for this setting: Medium = 45.5 pmol/kg/min IV infusion.

natriuretic peptide clearance receptor (NPRC), tagged with green fluorescence protein, sequence (P17342 27-541): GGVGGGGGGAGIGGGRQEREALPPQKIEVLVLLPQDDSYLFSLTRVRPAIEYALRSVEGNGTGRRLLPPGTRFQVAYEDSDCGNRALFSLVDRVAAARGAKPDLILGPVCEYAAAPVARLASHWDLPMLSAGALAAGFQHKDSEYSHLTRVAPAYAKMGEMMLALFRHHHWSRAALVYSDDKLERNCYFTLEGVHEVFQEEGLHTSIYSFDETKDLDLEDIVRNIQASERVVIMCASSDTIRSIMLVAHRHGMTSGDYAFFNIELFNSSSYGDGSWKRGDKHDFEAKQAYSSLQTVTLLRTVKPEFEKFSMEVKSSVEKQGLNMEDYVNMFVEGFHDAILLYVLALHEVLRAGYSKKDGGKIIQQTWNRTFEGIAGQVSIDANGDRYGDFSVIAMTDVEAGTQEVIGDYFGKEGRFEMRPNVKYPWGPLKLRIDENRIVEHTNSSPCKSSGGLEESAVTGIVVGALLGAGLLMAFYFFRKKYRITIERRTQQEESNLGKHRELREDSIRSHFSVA

b-type natriuretic peptide [BNP]: the “cGMP in HEK293 pGC-A cells” value in data set [1] (10^−6 M) is recorded as 1028±73 pmol/mL; in data set [1] (10^−8 M) it was 385±66 pmol/mL; in data set [1] (10^−10 M) it was 5±1 pmol/mL.

“C53, the 53-AA intermediate form of proCNP processing (peptide)” showed an AlphaScreen signal in data set [2] of 200.

Take “NH2-GLSKGCFGLKLDRIGSMSGLGC-COOH [CNP, C-type natriuretic peptide, reference compound]”: in data set [3], the “cGMP generation in HEK293 pGC-B cells compared to vehicle” value is on record as “significant cGMP generation”. Also, the “Plasma CNP-like levels (CLL)” value in data set [4] was “increased plasma CLL levels in a dose-dependent manner”. Besides, the “cGMP generation in parental HEK293 cells” value in data set [5] was “did not generate cGMP”. Besides, in data set [6] (setting [7]), the “UV (urine flow)” value was 9.8 ± 0.3 µL/min, the “UNaV (urinary sodium excretion rate)” value came to 0.9±0.1 uEq/min and the “GFR (glomerular filtration rate)” value was 1.3 ± 0.1 mL/min. Moreover, in data set [6] (setting [8]), the “UV (urine flow)” value amounted to 11.3 ± 1.0 µL/min, the “UNaV (urinary sodium excretion rate)” value is 0.8±0.1 uEq/min, the “GFR (glomerular filtration rate)” value was determined as 1.2 ± 0.1 mL/min and the “ΔMAP (change in mean arterial pressure)” value is reported as −0.9±0.9 mmHg. Further, in data set [6] (setting [9]), the “UV (urine flow)” value stood at 10.0 ± 0.9 µL/min, the “UNaV (urinary sodium excretion rate)” value is 0.7±0.1 uEq/min, the “GFR (glomerular filtration rate)” value was determined as 1.2 ± 0.2 mL/min and the “ΔMAP (change in mean arterial pressure)” value is reported as −1.9±0.5 mmHg.
